Bioassay records as filed in PubChem BioAssay.
Myeloid diff MLP – promotes myeloid progenitor differentiation; ER-HoxA9 myeloid progenitors, lysozyme-GFP differentiation, flow cytometry; calls only at 10 µM; 1% of 360,000 active;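 active = normalized GFP-positive differentiation at or above the plate's own cutoff, the solvent-only control mean plus 3 SD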;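 also: cells exposed to compound for four days before flow analysis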
Exocytosis inh – blocks lytic granule exocytosis; TALL-104 LAMP-1 surface exposure, flow cytometry; cells stimulated with thapsigargin and PMA; inhibition, % at 10 µM; 0.66% of 360,000 active; AID 651702;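 active = inhibition above about 55%, limit read from the data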
CSN deneddyl inh – blocks human CSN-mediated cullin deneddylation. 0.38% of 360,000 active. Purified CSN, SCF-Nedd8-OG deneddylation, fluorescence polarization. Q92905. inhibition, % at 12.5 µM;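 active = pattern-corrected inhibition above about 35%, with an unprinted fluorescence ratio check between 0.5 and 1.5, limit read from the data, passing the limit was not always enough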
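Schedule: reaction 90 min, room temperature / Assay system: HEK293T-derived human Csn5 enzyme / Input: Csn5 at 0.24 nM final / Measure: inhibition of Csn5 cleavage, % / Control set: substrate-only high control, full reaction low control / Technique: fluorescence polarization of the substrate / Buffer or medium: Tris/NaCl/DTT buffer, pH 7.5 / Reagent: SCFSkp2-Nedd8OG substrate at 10 nM final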
HNF4A DNA FP – change in binding of human HNF4 alpha to DNA | HNF4a-FITC DNA binding, fluorescence polarization, 1 h | activity change, % at 10 µM | 0.3% of 360,000 active; in the data active = activity change above about 30%, passing the limit was not always enough
Target sequence (P41235 whole entry, looked up): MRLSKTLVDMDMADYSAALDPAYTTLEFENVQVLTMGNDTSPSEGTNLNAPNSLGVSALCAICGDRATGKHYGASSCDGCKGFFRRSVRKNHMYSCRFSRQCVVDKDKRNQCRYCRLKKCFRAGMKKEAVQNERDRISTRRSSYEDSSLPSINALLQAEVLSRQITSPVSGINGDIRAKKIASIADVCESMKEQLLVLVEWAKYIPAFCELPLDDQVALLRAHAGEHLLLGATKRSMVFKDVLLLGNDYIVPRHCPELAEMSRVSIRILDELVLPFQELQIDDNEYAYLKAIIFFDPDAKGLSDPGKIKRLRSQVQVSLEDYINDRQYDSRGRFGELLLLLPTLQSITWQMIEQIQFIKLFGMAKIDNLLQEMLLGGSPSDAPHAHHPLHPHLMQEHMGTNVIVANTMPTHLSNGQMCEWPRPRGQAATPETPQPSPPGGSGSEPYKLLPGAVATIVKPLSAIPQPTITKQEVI
Myeloid diff CP1 – myeloid differentiation induction | ER-HoxA9 myeloid progenitors, GFP/Mac1 double-positive flow | shares compounds with Myeloid diff MLP | AID 651706 | calls only | 2% of 2,300 active;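 active = share of green or green-and-red cells above 9 and 9% in run 1 or 4 and 3% in run 2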
GFP autofluor – flagged as fluorescent in myeloid differentiation counter-screen; fluorescence response, % (test concentration not listed); shares compounds with Myeloid diff MLP; ER-HoxA9 myeloid progenitors, no estrogen, GFP autofluorescence flow cytometry; vehicle wells 0%, positive control 100%; 7.4% of 2,300 active;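 active = over 5% cells positive for green fluorescent reporter, or over 2% positive for both it and APC stain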
Of the large screens only hits and unclear results are named; the others gave an inactive call (follow-up assays come after a bar, where shown). Sampled rows, rich in hits. Any-hit rate of the full collection: about 2.2%.

CCOC(=O)[C@]12Cc3c(cc(OC)c(OC)c3OC)[C@H]1N(C(C)C)C(=O)c1ccccc12	none
CCOc1ccc(N=Cc2c(O)n(Cc3ccccc3)c(=S)[nH]c2=O)cc1	none
Cc1ccc(C(=O)Nc2ccc(Cl)cc2C(=O)c2ccccc2)cc1	none | Myeloid diff CP1 inactive | GFP autofluor 5.1
CS(=O)(=O)c1ccc(C2=C(CNC(=O)c3ccncc3)[C@H]3CC[C@@H](C2)N3Cc2ccccc2)cc1	none
COc1ccc(CN2CCN(Cc3ccccc3)CC2)c(OC)c1	none | Myeloid diff CP1 inactive | GFP autofluor inactive
COC(=O)C1=C(c2ccc3ccccc3c2)C[C@@H]2CC[C@H]1N2C(=O)NCCCOC(C)C	none
Cn1ccnc1P(=S)(c1nccn1C)c1nccn1C	Myeloid diff MLP active | Myeloid diff CP1 inactive | GFP autofluor inactive
C=CCn1c(O)c(C=NCCCOc2ccc(CC)cc2)c(=O)[nH]c1=S	Myeloid diff MLP active | Myeloid diff CP1 inactive | GFP autofluor inactive
CC(=O)c1ccc(OC(NC(=O)c2ccco2)C(Cl)(Cl)Cl)cc1 (stereo not drawn)	Myeloid diff MLP active | Myeloid diff CP1 inactive | GFP autofluor inactive
CCOC(=O)C1CCCN(c2ccc([N+](=O)[O-])c3nonc23)C1 (stereo not drawn)	Myeloid diff MLP active | Myeloid diff CP1 inactive | GFP autofluor 58.1
CN(C)C(=O)Oc1ccc([N+](=O)[O-])cc1	none
COC(=O)C1=C(c2ccc(OC(F)(F)F)cc2)C[C@@H]2CC[C@H]1N2C(=O)NC1CCCCC1	none | Myeloid diff CP1 inactive | GFP autofluor inactive
COc1ccc(-n2c(O)c(/C=C/C=Nc3ccccc3)c(=O)[nH]c2=O)cc1	none | Myeloid diff CP1 inactive | GFP autofluor 97.2
O=C1NC(=O)N(CCC2=CCCCC2)C(=O)/C1=C\c1cccs1	none | Myeloid diff CP1 inactive | GFP autofluor inactive
O=C(Nc1cccc(OC(=O)N2CCCCC2)c1)N1CCCCC1	none | Myeloid diff CP1 inactive | GFP autofluor inactive
O=C(NC(Oc1ccccc1)C(Cl)(Cl)Cl)c1ccccc1 (stereo not drawn)	none
O=c1[nH]c(=S)[nH]c(O)c1/C=C1/C=c2ccccc2=N1	Myeloid diff MLP active | Myeloid diff CP1 inactive | GFP autofluor 16.2
COc1ccc(CN2CCN(C(=O)Cc3ccccc3)CC2)c(OC)c1	none
COC(=O)C1=C(c2cc3ccccc3s2)C[C@@H]2CC[C@H]1N2C(=O)N1CCCC1	none
Cn1cccc1/C=C1\C(=O)NC(=O)N(CCC2=CCCCC2)C1=O	none
CCCNC(=O)N1[C@H]2CC[C@@H]1C(C(=O)OC)=C(c1ccc3ccccc3c1)C2	none | Myeloid diff CP1 inactive | GFP autofluor inactive
COc1ccc(OC(=O)N(C)C[C@H]2OCc3cnnn3CCCC(=O)N([C@@H](C)CO)C[C@H]2C)cc1	none
CC(=O)Nc1ccc([As](=O)(O)c2ccc([N+](=O)[O-])cc2)cc1	none | Myeloid diff CP1 inactive | GFP autofluor inactive
C=C1C2[C@H](OC(C)=O)[C@@H]3CC(=O)[C@]4(C)OC[C@@]3(C)[C@@]4(O)[C@@H](OC(C)=O)[C@H](OC(C)=O)[C@@]2(COC(=O)c2ccccc2)[C@@H](OC(C)=O)C[C@@H]1O (stereo partly drawn)	none | Myeloid diff CP1 inactive | GFP autofluor inactive
CCOC(=O)[C@]12Cc3ccccc3[C@H]1N(Cc1ccccc1)C(=O)c1ccccc12	none
C=CC[C@@H](C)CC(=O)C(CCCN=[N+]=[N-])SOOc1ccccc1 (stereo partly drawn)	none
COC(=O)C1=C(c2ccc(F)cc2OCc2ccccc2)C[C@@H]2CC[C@H]1N2C(=O)NCCc1ccc(F)cc1	none
CCOC(=O)[C@]12Cc3cc(OC)ccc3[C@H]1N(Cc1ccccc1)C(=O)c1ccccc12	none
CCOC(=O)[C@]12Cc3c(cc(OC)c(OC)c3OC)[C@H]1N(C)C(=O)c1cc(OC)ccc12	none
CCOC(=O)C(C)Oc1cc(C)cc2oc(=O)c3c(c12)CCCC3 (stereo not drawn)	none | Myeloid diff CP1 inactive | GFP autofluor inactive
O=c1[nH]c(=O)n(C2CCCCC2)c(O)c1/C=C/C=Nc1ccccc1	Myeloid diff MLP active | Myeloid diff CP1 inactive | GFP autofluor 7.5
COc1ccc(CC(=O)N2CCN(C)CC2)cc1	none | Myeloid diff CP1 inactive | GFP autofluor inactive
CCOC(=O)[C@]12Cc3ccccc3[C@H]1N(CCC(=O)OC)C(=O)c1ccccc12	Myeloid diff MLP active | Myeloid diff CP1 inactive | GFP autofluor inactive
CCCCCN1C(=O)c2ccccc2[C@@]2(C(=O)OCC)Cc3cc(OC)ccc3[C@@H]12	Myeloid diff MLP active | Myeloid diff CP1 inactive | GFP autofluor inactive
COC(=O)C1=C(c2cc3ccccc3s2)C[C@@H]2CC[C@H]1N2C(=O)N1CCOCC1	none | Myeloid diff CP1 inactive | GFP autofluor inactive
CCC1(NS(=O)(=O)c2ccc(N)cc2)C(=O)N(C)C(=O)N(C)C1=O	none
CC(=O)OC1C(O)C(C)OC(OC2C(OC(=O)C3CCC4C(C3)OC3(CC(OC(=O)/C=C/c5ccccc5)C(C)CO3)C43CO3)OC(C)C(O)C2OC(C)=O)C1O (stereo not drawn)	none (no result: Myeloid diff MLP)
COc1ccc(CN2Cc3cc(N4CCOCC4)ccc3-n3nncc3C2)cc1	none
CCOC(=O)c1cccc(C2=C(CNC(=O)c3cccnc3)[C@H]3CC[C@@H](C2)N3Cc2ccccc2)c1	none
O=c1[nH]c2ccccc2n1C1CCN(Cc2ccc(-c3nc4ccc(F)cc4nc3-c3ccccc3)cc2)CC1	Myeloid diff MLP active | Myeloid diff CP1 inactive | GFP autofluor inactive
CCC(CC)NCc1c[nH]c2ccccc12	Myeloid diff MLP active | Myeloid diff CP1 inactive | GFP autofluor inactive
C[C@@H]1CN([C@H](C)CO)C(=O)CCCn2cc(nn2)CO[C@H]1CN(C)C(=O)Oc1ccc2ccccc2c1	none
Cc1ccc(CC(=O)N2CCN(C)CC2)cc1	none
C[C@]12CCC3C(CC[C@H]4C[C@H](O)[C@H](O)C[C@]34C)C1CC[C@@H]2O (stereo partly drawn)	none
Cc1cc(C)cc(N2C(=O)NC(=O)/C(=C\c3cccn3-c3ccc(Cl)cc3)C2=O)c1	none | Myeloid diff CP1 inactive | GFP autofluor inactive
Cc1cc(C)c(NC2=NCCS2)cc1C	none
CC(C)(C)C(=O)N1Cc2ccccc2-n2nncc2C1	none
CS(=O)(=O)c1ccc(C2=C(CNC(=O)c3cccnc3)[C@H]3CC[C@@H](C2)N3Cc2ccco2)cc1	none
COc1ccc(OC(=O)N(C)C[C@@H]2OCc3cnnn3CCCC(=O)N([C@@H](C)CO)C[C@@H]2C)cc1	none | Myeloid diff CP1 inactive | GFP autofluor inactive
O=C(NC1CCCCC1)N1Cc2cc(N3CCOCC3)ccc2-n2nncc2C1	none
Cc1noc(C)c1COc1ccc(C(=O)NCC2(N(C)C)CCCCC2)cc1	none
COc1ccc(C(=O)CC(c2ccc3c(c2)OCO3)c2c(O)c3ccccc3oc2=O)cc1OC (stereo not drawn)	none
